Screening results (PubChem)
TAAR1 ag: agonists of human TAAR1 | Q96RJ0 | CHO RD-HGA16 TAAR1, Fluo-8 calcium fluorescence; vehicle wells 0%, saturating PEA agonist 100% | activation, % at 3 µM | 360,000 compounds, 0.99% hits | AID 624467;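 active means activation above the mean activation of all test compounds in the run plus 3 SD, cut at about 38% in these data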
Target sequence (Q96RJ0 whole entry, looked up): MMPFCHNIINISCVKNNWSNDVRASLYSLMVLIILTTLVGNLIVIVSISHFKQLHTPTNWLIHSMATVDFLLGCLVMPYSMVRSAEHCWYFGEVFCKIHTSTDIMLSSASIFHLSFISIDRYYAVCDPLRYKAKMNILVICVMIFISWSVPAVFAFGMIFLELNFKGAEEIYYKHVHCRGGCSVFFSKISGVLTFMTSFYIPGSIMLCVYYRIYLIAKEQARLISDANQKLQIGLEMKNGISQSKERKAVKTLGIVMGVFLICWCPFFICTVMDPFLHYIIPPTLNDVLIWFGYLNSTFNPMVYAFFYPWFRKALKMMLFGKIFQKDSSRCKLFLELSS
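Test system: RD-HGA16 (CHO) cells co-expressing Gα16 and hTAAR1 / Benchmarks: DMSO vehicle as 0%, PEA at EC100 as 100% / Repeats: no replicates (n 1) / Measure: % activation from peak over basal fluorescence ratio, DMSO-to-PEA scaled / Timing: 17-24 h plating, Fluo-8 75 min 37 °C, 30 min RT / Technique: kinetic Fluo-8 calcium fluorescence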
NS3 helicase inh: HCV NS3 helicase inhibition; NS3 helicase DNA unwinding, Cy5 molecular beacon fluorescence; inhibition, % at 10.9 µM; 290,000 compounds, 0.56% hits; AID 1800;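 active means inhibition above the mean of all tested compounds plus 3 SD, set per campaign, cut at about 35% in these data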;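 further: 0% = DMSO wells and 100% = thioflavine S control wells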
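System: NS3 helicase fragment of HCV / Schedule: 1 h at 25 °C / Control set: DMSO alone as 0% and 110 µM thioflavine S as 100% / Reagent: Cy5/quencher beacon DNA duplex and ATP to start / Technique: Cy5 fluorescence / Replication: singlicate / Evaluation: % inhibition of end-to-start signal ratio versus controls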
TAAR1 antagonist: human TAAR1 antagonism. CHO RD-HGA16 TAAR1, Fluo-8 calcium fluorescence, antagonist. inhibition, % at 3 µM. 360,000 compounds, 1.5% hits;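 active means inhibition above a per-plate cutoff, the mean inhibition of test compounds on that plate plus 3 SD, cut at about 49% in these data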;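 further: 0% = DMSO plus EC80 beta-PEA response and 100% = DMSO alone without agonist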
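Material: RD-HGA16 CHO cells with stable hTAAR1 and Gα16; Dosing: single nominal final test compound concentration of 3 µM; Schedule: seeding 17-24 h prior, 75-min 37 °C, 30-min RT dye loading; Detection: kinetic Fluo-8 calcium fluorescence measurement; Measure: % inhibition from peak post-agonist over basal fluorescence ratio; Benchmarks: vehicle and agonist controls.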
HCV core dimer: blocks dimerization of HCV core protein | TR-FRET GST/Flag-core106 dimerization, 1536-well | 300,000 compounds, 0.33% hits | inhibition, % at 5 µM;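 active means inhibition above the mean of all tested compounds plus 3 SD, set per screening campaign, cut at about 45% in these data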
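Assay system – GST-tagged and Flag-tagged HCV core protein residues 1-106 · Quantity – core106 proteins, GST 13.5 nM and Flag 17 nM · Benchmarks – unlabelled core106 and no-GST-core106 wells · Read-out basis – percent inhibition of core106 dimerization signal · Detection – time-resolved FRET, ex 340 nm, em 617 and 671 nm · Schedule – 4 h at 22.5 °C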
rCAG binder: binds r(CAG) RNA repeats; r(CAG) RNA repeat, TO-PRO-1 dye displacement fluorescence; inhibition, % at 3 µM; 370,000 compounds, 1.3% hits; AID 651821;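 active means inhibition above the plate cutoff, the mean of all test compounds on that plate plus 3 SD, cut at about 35% in these data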;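 further: 0% = DMSO alone and 100% = 100 µM mitoxantrone as full dye displacement; higher means more dye released from RNA so lower well fluorescence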
rCAG bind conf: r(CAG) RNA repeat binding, confirmation; 4,300 compounds, 70% hits; inhibition, % at 3 µM; TO-PRO-1 dye displacement fluorescence; shares compounds with rCAG binder;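 active means inhibition above a per-plate cutoff, the mean inhibition of sample wells plus 3 SD, cut at about 35% in these data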;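 further: loss of TO-PRO-1 fluorescence as compound displaces dye from 1x1 AA loop RNA; 0% = DMSO only wells and 100% = 100 µM mitoxantrone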
DNA CAG counter: DNA CAG dye complex inhibition counter-screen; shares compounds with rCAG binder; d(CAG) DNA oligo TO-PRO-1 dye displacement, fluorescence; inhibition, % at 3 µM; 4,300 compounds, 94% hits; AID 652068;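 active means inhibition above its plate's cutoff, the mean test-well inhibition plus 3 SD, cut at about 4.8% in these data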;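 further: 0% = DNA dye mix with DMSO and 100% = 100 µM mitoxantrone; hits displace the dye from DNA and so lower well fluorescence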
dCAG dye DR: DNA CAG dye complex inhibition, dose response counter-screen; DNA CAG/GTC duplex TO-PRO-1 dye displacement fluorescence; 250 compounds, 20% hits; AID 686960; IC50, µM; shares compounds with rCAG binder; in the data active means IC50 below about 10 µM
The depositor's hits bear a star; i = inactive; nt = no result given. The list is not random: actives were taken first. Their share in the collection is about 3.7%.

SMILES | TAAR1 ag | NS3 helicase inh | TAAR1 antagonist | HCV core dimer | rCAG binder | rCAG bind conf | DNA CAG counter | others
CCCn1nc([N+](=O)[O-])c(C(C#N)c2nc3ccccc3o2)c(Cl)c1=O (stereo not drawn) | -0.5 | 17.0 | -2.0 | 10.5 | 79.6* | 77.1* | 37.2*
COc1ccc(NC(=O)Nc2ccc3c(c2)C(=O)N([C@H](C)CO)C[C@H](C)[C@H](CN(C)Cc2ccc(C(=O)O)cc2)OCCCC[C@@H](C)O3)cc1 | 1.4 | nt | -31.4 | nt | 36.9* | 41.5* | 10.4*
COc1ccc(N=C2SC(C(=O)Nc3ccc(C(=O)O)cc3)CC(=O)N2Cc2cccs2)cc1 (stereo not drawn) | 1.0 | -6.3 | 7.3 | 12.0 | 61.4* | 60.1* | 20.3*
CC(C)(C)OC(=O)NCc1ccccc1/C=C/S(=O)(=O)NC1CCCC1 | nt | nt | nt | nt | 0.8 | nt | nt
Cc1ccc2nc(-c3ccc(NC(=O)CSc4nnc(Cc5cccs5)n4C)cc3)sc2c1 | nt | nt | nt | nt | 8.7 | nt | nt
COc1ccc(C2Nc3ccccc3C(=O)N2Cc2ccco2)cc1COc1ccc(NC(C)=O)cc1 (stereo not drawn) | 5.7 | -6.7 | 21.2 | 20.8 | 6.3 | nt | nt
COc1ccc(Cn2ccc3ccc(-c4ccc5ccn(Cc6ccc(OC)cc6)c5c4)cc32)cc1 | nt | nt | nt | nt | 15.1 | nt | nt
Brc1cccc(C2Nc3cccc4cccc(c34)N2)c1 | 1.8 | 24.4 | -4.5 | 8.4 | 6.0 | nt | nt
Cc1ccc(CCNC(=O)C2CC(c3ccccc3[N+](=O)[O-])=NO2)cc1 (stereo not drawn) | 10.3 | -5.9 | 8.3 | 0.6 | -6.8 | nt | nt
CC(C)=C1C(=O)NN(c2ccc(F)c(Cl)c2)C1=O | 1.8 | -16.0 | 19.1 | 6.6 | 83.4* | 19.2 | 6.8*
COc1ccc(-c2nn(-c3ccccc3)cc2/C=N/Nc2cccc(C(=O)O)c2)cc1 | -2.4 | 4.2 | 3.5 | nt | 37.3* | 48.0* | 20.0*
Cc1ccc(-c2nn(CCC(=O)O)cc2/C=C\C(=O)c2ccc(Br)cc2)cc1 | 0.1 | -32.5 | 6.7 | 10.1 | 68.2* | 73.9* | 31.9* | dCAG dye DR=i
O=C1C=C(c2ccccc2)C[C@H](c2cccs2)[C@H]1n1nnc([N+](=O)[O-])n1 | 1.6 | 4.7 | 11.7 | 42.1 | 13.7 | nt | nt
COCCCNc1nc2ccccc2nc1NS(=O)(=O)c1cccc(Cl)c1 | 0.7 | 2.3 | -1.4 | 0.3 | 38.4* | 31.6 | 6.7*
CCn1nc([N+](=O)[O-])c(C(C#N)c2nc3cc(C(F)(F)F)ccc3s2)c(Cl)c1=O (stereo not drawn) | 3.0 | -24.0 | 1.2 | 2.7 | 94.5* | 86.8* | 59.8*
COC(=O)CN1C(=O)[C@H]2[C@@H](c3ccc(C)o3)N3C(=O)CN(CC4CC4)C(=O)[C@@]3(Cc3ccccc3)[C@H]2C1=O | 4.5 | 21.9 | 8.8 | -7.5 | -2.3 | nt | nt
COC(=O)C1CCN(C(=O)c2cc(-c3ccco3)nc3ccccc23)CC1 | 4.4 | nt | 29.2 | nt | 41.3* | 27.5 | 15.0*
O=C(O)c1cc(-c2c[nH]c3ccccc23)nc2ccc3ccccc3c12 | 9.9 | 11.3 | -7.8 | 8.3 | 52.0* | 45.0* | 11.2*
C[C@]12Cc3ccccc3C1CC1=N[C@@H](c3ccccn3)O[C@@]13C[C@@H]2C(=O)N3C1CCN(Cc2ccccc2)CC1 (stereo partly drawn) | 1.3 | nt | 6.1 | nt | 2.1 | nt | nt
O=S1(=O)c2ccc(N3CCN(Cc4ccccc4F)CC3)cc2Oc2ccccc2CN1Cc1cn(Cc2ccc(F)cc2)nn1 | nt | nt | nt | nt | 10.4 | nt | nt
COc1ccc(NC(=O)CSc2nc(C)cc(=O)[nH]2)cc1OC | nt | nt | nt | nt | 1.8 | nt | nt
N#C/C(=C\c1ccc(O)c(O)c1)C(=O)NCCc1ccccc1 | 21.4 | nt | 28.0 | -4.6 | 39.4* | 44.5* | 13.1*
CCOC(=O)c1sc(N2C(=O)C(O)=C(C(=O)c3ccco3)C2c2cccc(Cl)c2)nc1C (stereo not drawn) | 5.0 | 2.3 | -49.8 | -19.2 | 74.0* | 56.7* | 18.6*
Cc1cc(Br)cn2c(Cc3cccc(Cl)c3)c(-c3ccco3)nc12 | 24.0 | nt | 37.9 | nt | 41.7* | 18.0 | 5.2*
O=C1/C(=C\c2cccc([N+](=O)[O-])c2O)SC(=S)N1Cc1ccccc1 | 5.2 | 35.0 | 12.3 | 10.5 | 37.3* | 93.4* | 78.2*
SMILES | TAAR1 ag | NS3 helicase inh | TAAR1 antagonist | HCV core dimer | rCAG binder | rCAG bind conf | DNA CAG counter | others
COc1cc(/C=C/C(=O)O)ccc1OS(=O)(=O)c1c(C)cc(C)cc1C | -0.1 | nt | 5.7 | nt | 36.5* | 27.6 | 9.4*
COc1cccc(C(=O)Nn2c(-c3cccs3)nc3ccccc3c2=O)c1OC | 7.8 | 3.9 | 35.6 | -2.5 | 1.5 | nt | nt
O=C(Nc1nnc(SCc2cccc3ccccc23)s1)C1COc2ccccc2O1 (stereo not drawn) | 3.2 | -9.7 | 8.3 | 19.1 | 49.8* | 39.5* | 8.2*
COc1ccccc1CNC(=O)COC(=O)c1cc(-c2ccco2)nc2ccccc12 | 4.3 | 33.7 | 0.2 | 68.8* | 41.3* | 31.4 | 16.9*
CC(=O)N1CCCN(S(=O)(=O)c2ccc3c(c2)oc(=O)n3C)CC1 | nt | nt | nt | nt | -0.1 | nt | nt
Cc1cc(=O)oc2c3c(cc(OCC(=O)Nc4cccnc4)c12)OC(C)(C)CC3 | 1.4 | -3.6 | 37.2 | 1.8 | 1.4 | nt | nt
O=C(NCC1CCCO1)c1ccc([N+](=O)[O-])s1 (stereo not drawn) | 3.4 | -9.5 | -0.5 | -0.4 | 35.7* | 1.0 | 1.1
